From PMC7993274 (Clinical and Translational Science, 2020)
“Also recorded” adds a separate entry of the source.

Experiments:
[1] = Treatment-emergent adverse events, MAD period and b.i.d. cohort; format: in vivo, human
Outline: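 Double-blind, placebo-controlled study in healthy men and nonchildbearing women aged 18–55 y. The SAD period gave one fasted oral dose; the MAD period gave fed dosing q.d. for 10 days, plus a separate b.i.d. cohort. TEAEs, serious AEs and discontinuation AEs were monitored ≥28 days after the last dose. Vital signs, physical exam, 12-lead ECG, hematology, clinical chemistry and urinalysis were also recorded. Data summarized descriptively.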

[2] = background statement, no reference given; cited from earlier work
MATE2 = conditions: cited from earlier work
Impact of food on PK = format: in vivo, human; design: Cmax adjusted geometric mean (90% CI) for fed vs. fasted / AUC24 adjusted geometric mean for fed vs. fasted (90% CI): unit not given beside the values; conditions: for increase in AUC24 with a meal / increase in Cmax with a meal: fed vs fasted
MATE1 = conditions: cited from earlier work
[3] = pH 6.5; background statement, no reference given; cited from earlier work
MRP3 = conditions: cited from earlier work
[4] = rats, preclinical studies; cited from earlier work
[5] = MAD Japanese cohort 400 mg q.d. (n = 5)
[6] = b.i.d. cohort 200 mg b.i.d. (n = 7)

AUC24 adjusted geometric mean for fed vs. fasted (90% CI) (Impact of food on PK; 30 mg): 122.0 (78.7–189.2)
Cmax adjusted geometric mean (90% CI) for fed vs. fasted (Impact of food on PK; 30 mg): 107.2 (74.2–154.8)
increase in AUC24 with a meal (Impact of food on PK; 30 mg): 22%
increase in Cmax with a meal (Impact of food on PK; 30 mg): 7%
AUC24 adjusted geometric mean for fed vs. fasted (90% CI) (Impact of food on PK; 100 mg): 155.7 (99.1–244.6)
Cmax adjusted geometric mean (90% CI) for fed vs. fasted (Impact of food on PK; 100 mg): 160.2 (109.7–234.0)
increase in AUC24 with a meal (Impact of food on PK; 100 mg): 56%
increase in Cmax with a meal (Impact of food on PK; 100 mg): 60%
AUC24 adjusted geometric mean for fed vs. fasted (90% CI) (Impact of food on PK; 400 mg): 175.6 (113.3–272.3)
Cmax adjusted geometric mean (90% CI) for fed vs. fasted (Impact of food on PK; 400 mg): 144.8 (100.2–209.1)
increase in AUC24 with a meal (Impact of food on PK; 400 mg): 76%
increase in Cmax with a meal (Impact of food on PK; 400 mg): 45%
median Tmax with food (Impact of food on PK; fed, day 1 MAD, doses of 30–400 mg): 3.0 to 4.0 h
SMILES: Cn1cc(-c2cn3nccc3c(-c3cnn([C@]4(CC#N)C[C@@H](C#N)C4)c3)n2)cn1 [PF‐06826647]
AEs ([1]; MAD 30 mg q.d. (n = 6)): 2 n
AEs leading to permanent discontinuation of study drug ([1]; MAD 30 mg q.d. (n = 6)): 0 n
AEs leading to study drug dose reduction or interruption ([1]; MAD 30 mg q.d. (n = 6)): 0 n
Participants with AE ([1]; MAD 30 mg q.d. (n = 6)): 2 (33.3) n (%)
Participants with TEAEs: Alanine aminotransferase increased ([1]; MAD 30 mg q.d. (n = 6)): 0 n (%)
Participants with TEAEs: Blood creatinine increased ([1]; MAD 30 mg q.d. (n = 6)): 0 n (%)
Participants with TEAEs: Constipation ([1]; MAD 30 mg q.d. (n = 6)): 1 (16.7) n (%)
Participants with TEAEs: Dysuria ([1]; MAD 30 mg q.d. (n = 6)): 0 n (%)
Participants with TEAEs: Gastrointestinal disorders (SOC) ([1]; MAD 30 mg q.d. (n = 6)): 2 (33.3) n (%)
Participants with TEAEs: Headache ([1]; MAD 30 mg q.d. (n = 6)): 0 n (%)
Participants with TEAEs: Investigations (SOC) ([1]; MAD 30 mg q.d. (n = 6)): 0 n (%)
Participants with TEAEs: Nausea ([1]; MAD 30 mg q.d. (n = 6)): 1 (16.7) n (%)
Participants with TEAEs: Nervous system disorders (SOC) ([1]; MAD 30 mg q.d. (n = 6)): 0 n (%)
Participants with TEAEs: Renal and urinary disorders (SOC) ([1]; MAD 30 mg q.d. (n = 6)): 0 n (%)
SAEs ([1]; MAD 30 mg q.d. (n = 6)): 0 n
Severe AEs ([1]; MAD 30 mg q.d. (n = 6)): 0 n
AEs ([1]; MAD 100 mg q.d. (n = 6)): 1 n
AEs leading to permanent discontinuation of study drug ([1]; MAD 100 mg q.d. (n = 6)): 0 n
AEs leading to study drug dose reduction or interruption ([1]; MAD 100 mg q.d. (n = 6)): 0 n
Participants with AE ([1]; MAD 100 mg q.d. (n = 6)): 1 (16.7) n (%)
Participants with TEAEs: Alanine aminotransferase increased ([1]; MAD 100 mg q.d. (n = 6)): 0 n (%)
Participants with TEAEs: Blood creatinine increased ([1]; MAD 100 mg q.d. (n = 6)): 1 (16.7) n (%)
Participants with TEAEs: Constipation ([1]; MAD 100 mg q.d. (n = 6)): 0 n (%)
Participants with TEAEs: Dysuria ([1]; MAD 100 mg q.d. (n = 6)): 0 n (%)
Participants with TEAEs: Gastrointestinal disorders (SOC) ([1]; MAD 100 mg q.d. (n = 6)): 0 n (%)
Participants with TEAEs: Headache ([1]; MAD 100 mg q.d. (n = 6)): 0 n (%)
Participants with TEAEs: Investigations (SOC) ([1]; MAD 100 mg q.d. (n = 6)): 1 (16.7) n (%)
Participants with TEAEs: Nausea ([1]; MAD 100 mg q.d. (n = 6)): 0 n (%)
Participants with TEAEs: Nervous system disorders (SOC) ([1]; MAD 100 mg q.d. (n = 6)): 0 n (%)
Participants with TEAEs: Renal and urinary disorders (SOC) ([1]; MAD 100 mg q.d. (n = 6)): 0 n (%)
SAEs ([1]; MAD 100 mg q.d. (n = 6)): 0 n
Severe AEs ([1]; MAD 100 mg q.d. (n = 6)): 0 n
AEs ([1]; MAD 400 mg q.d. (n = 6)): 1 n
AEs leading to permanent discontinuation of study drug ([1]; MAD 400 mg q.d. (n = 6)): 0 n
AEs leading to study drug dose reduction or interruption ([1]; MAD 400 mg q.d. (n = 6)): 0 n
Participants with AE ([1]; MAD 400 mg q.d. (n = 6)): 1 (16.7) n (%)
Participants with TEAEs: Alanine aminotransferase increased ([1]; MAD 400 mg q.d. (n = 6)): 0 n (%)
Participants with TEAEs: Blood creatinine increased ([1]; MAD 400 mg q.d. (n = 6)): 1 (16.7) n (%)
Participants with TEAEs: Constipation ([1]; MAD 400 mg q.d. (n = 6)): 0 n (%)
Participants with TEAEs: Dysuria ([1]; MAD 400 mg q.d. (n = 6)): 0 n (%)
Participants with TEAEs: Gastrointestinal disorders (SOC) ([1]; MAD 400 mg q.d. (n = 6)): 0 n (%)
Participants with TEAEs: Headache ([1]; MAD 400 mg q.d. (n = 6)): 0 n (%)
Participants with TEAEs: Investigations (SOC) ([1]; MAD 400 mg q.d. (n = 6)): 1 (16.7) n (%)
Participants with TEAEs: Nausea ([1]; MAD 400 mg q.d. (n = 6)): 0 n (%)
Participants with TEAEs: Nervous system disorders (SOC) ([1]; MAD 400 mg q.d. (n = 6)): 0 n (%)
Participants with TEAEs: Renal and urinary disorders (SOC) ([1]; MAD 400 mg q.d. (n = 6)): 0 n (%)
SAEs ([1]; MAD 400 mg q.d. (n = 6)): 0 n
Severe AEs ([1]; MAD 400 mg q.d. (n = 6)): 0 n
AEs ([1]; MAD 1,200 mg q.d. (n = 5)): 1 n
AEs leading to permanent discontinuation of study drug ([1]; MAD 1,200 mg q.d. (n = 5)): 0 n
AEs leading to study drug dose reduction or interruption ([1]; MAD 1,200 mg q.d. (n = 5)): 0 n
Participants with AE ([1]; MAD 1,200 mg q.d. (n = 5)): 1 (20.0) n (%)
Participants with TEAEs: Alanine aminotransferase increased ([1]; MAD 1,200 mg q.d. (n = 5)): 0 n (%)
Participants with TEAEs: Blood creatinine increased ([1]; MAD 1,200 mg q.d. (n = 5)): 1 (20.0) n (%)
Participants with TEAEs: Constipation ([1]; MAD 1,200 mg q.d. (n = 5)): 0 n (%)
Participants with TEAEs: Dysuria ([1]; MAD 1,200 mg q.d. (n = 5)): 0 n (%)
Participants with TEAEs: Headache ([1]; MAD 1,200 mg q.d. (n = 5)): 0 n (%)
Participants with TEAEs: Investigations (SOC) ([1]; MAD 1,200 mg q.d. (n = 5)): 1 (20.0) n (%)
Participants with TEAEs: Nausea ([1]; MAD 1,200 mg q.d. (n = 5)): 0 n (%)
Participants with TEAEs: Nervous system disorders (SOC) ([1]; MAD 1,200 mg q.d. (n = 5)): 0 n (%)
Participants with TEAEs: Renal and urinary disorders (SOC) ([1]; MAD 1,200 mg q.d. (n = 5)): 0 n (%)
SAEs ([1]; MAD 1,200 mg q.d. (n = 5)): 0 n
Severe AEs ([1]; MAD 1,200 mg q.d. (n = 5)): 0 n
AEs [1, 5]: 2 n
AEs leading to permanent discontinuation of study drug [1, 5]: 0 n
AEs leading to study drug dose reduction or interruption [1, 5]: 0 n
Participants with AE [1, 5]: 1 (20.0) n (%)
Participants with TEAEs: Alanine aminotransferase increased [1, 5]: 1 (20.0) n (%)
Participants with TEAEs: Blood creatinine increased [1, 5]: 0 n (%)
Participants with TEAEs: Constipation [1, 5]: 0 n (%)
Participants with TEAEs: Dysuria [1, 5]: 0 n (%)
Participants with TEAEs: Gastrointestinal disorders (SOC) [1, 5]: 0 n (%)
Participants with TEAEs: Headache [1, 5]: 1 (20.0) n (%)
Participants with TEAEs: Investigations (SOC) [1, 5]: 1 (20.0) n (%)
Participants with TEAEs: Nausea [1, 5]: 0 n (%)
Participants with TEAEs: Nervous system disorders (SOC) [1, 5]: 1 (20.0) n (%)
Participants with TEAEs: Renal and urinary disorders (SOC) [1, 5]: 0 n (%)
SAEs [1, 5]: 0 n
Severe AEs [1, 5]: 0 n
AEs [1, 6]: 3 n
AEs leading to permanent discontinuation of study drug [1, 6]: 0 n
AEs leading to study drug dose reduction or interruption [1, 6]: 0 n
Participants with AE [1, 6]: 3 (42.9) n (%)
Participants with TEAEs: Alanine aminotransferase increased [1, 6]: 0 n (%)
Participants with TEAEs: Blood creatinine increased [1, 6]: 3 (42.9) n (%)
Participants with TEAEs: Constipation [1, 6]: 0 n (%)
Participants with TEAEs: Dysuria [1, 6]: 0 n (%)
Participants with TEAEs: Gastrointestinal disorders (SOC) [1, 6]: 0 n (%)
Participants with TEAEs: Headache [1, 6]: 0 n (%)
Participants with TEAEs: Investigations (SOC) [1, 6]: 3 (42.9) n (%)
Participants with TEAEs: Nausea [1, 6]: 0 n (%)
Participants with TEAEs: Nervous system disorders (SOC) [1, 6]: 0 n (%)
Participants with TEAEs: Renal and urinary disorders (SOC) [1, 6]: 0 n (%)
SAEs [1, 6]: 0 n
Severe AEs [1, 6]: 0 n
cellular permeability [2]: ~ 17 × 10^‐6 cm/s
inhibition of transporter protein MATE2 (MATE2): MATE2 inhibition; also recorded: inhibitor of the MATE2 renal transporter
inhibition of transporter protein MATE1 (MATE1): minimal inhibition
solubility [3]: ~ 0.3 μg/mL
inhibition of transporter protein MRP3 (MRP3): minimal inhibition
drug clearance via renal and biliary excretion [4]: limited drug clearance via renal and biliary excretion
